Format in all cases: functional, cell-based
In assay [1] the target is Melatonin receptor type 1A (Homo sapiens) (UniProt P48039). Kind of assay: Agonist activity at human MT1 receptor expressed in HEK293 cells incubated for 1 hr by Fluo-8 dye based calcium assay. A digest of the protocol: (§1)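 HEK293 cells stably expressing the human receptor, kept in DMEM with 10% FBS, seeded at 4 × 10^4 cells/well on Matrigel-coated plates and incubated overnight (5% CO2, 37 °C). Fluo-8 wash-free calcium dye loaded for 1 h at 37 °C. Samples in Hank's balanced salt solution, tested at 0.25 mM. Calcium fluorescence read on a FlexStation3 plate reader.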

The target in assay [2] is T1, Melatonin receptor type 1B (Homo sapiens) (UniProt P49286).
T1 sequence (whole entry): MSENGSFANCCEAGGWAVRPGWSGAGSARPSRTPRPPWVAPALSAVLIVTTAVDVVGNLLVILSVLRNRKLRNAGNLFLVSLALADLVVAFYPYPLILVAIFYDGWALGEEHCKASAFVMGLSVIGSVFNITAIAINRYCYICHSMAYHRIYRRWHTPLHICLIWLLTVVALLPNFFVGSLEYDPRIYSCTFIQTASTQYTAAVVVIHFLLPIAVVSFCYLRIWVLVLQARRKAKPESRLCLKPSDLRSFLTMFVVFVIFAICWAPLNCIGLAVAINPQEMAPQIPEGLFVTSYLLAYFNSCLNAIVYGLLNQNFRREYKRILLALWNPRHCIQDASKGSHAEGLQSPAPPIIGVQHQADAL
Description: Agonist activity at human MT2 receptor expressed in HEK293 cells incubated for 1 hr by Fluo-8 dye based calcium assay. A digest of the protocol: as §1

For assay [3], the target named is T2, 5-hydroxytryptamine receptor 1A (Homo sapiens) (UniProt P08908).
T2 sequence (whole entry): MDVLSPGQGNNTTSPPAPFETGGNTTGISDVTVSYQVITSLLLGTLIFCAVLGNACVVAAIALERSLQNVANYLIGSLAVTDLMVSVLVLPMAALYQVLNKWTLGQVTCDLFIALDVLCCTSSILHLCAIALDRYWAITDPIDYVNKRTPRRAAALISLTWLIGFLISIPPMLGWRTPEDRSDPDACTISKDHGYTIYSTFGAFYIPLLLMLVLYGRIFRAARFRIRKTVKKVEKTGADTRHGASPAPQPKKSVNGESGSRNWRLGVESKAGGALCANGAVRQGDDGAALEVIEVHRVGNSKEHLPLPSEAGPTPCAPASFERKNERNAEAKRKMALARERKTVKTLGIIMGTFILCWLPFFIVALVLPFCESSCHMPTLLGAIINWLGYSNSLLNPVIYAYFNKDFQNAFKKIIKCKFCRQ
Description: Agonist activity at human 5HT1A receptor expressed in HEK293 cells incubated for 1 hr by Fluo-8 dye based calcium assay. A digest of the protocol: as §1

For assay [4], the target named is T3, 5-hydroxytryptamine receptor 2C (Homo sapiens) (UniProt P28335).
T3 sequence (whole entry): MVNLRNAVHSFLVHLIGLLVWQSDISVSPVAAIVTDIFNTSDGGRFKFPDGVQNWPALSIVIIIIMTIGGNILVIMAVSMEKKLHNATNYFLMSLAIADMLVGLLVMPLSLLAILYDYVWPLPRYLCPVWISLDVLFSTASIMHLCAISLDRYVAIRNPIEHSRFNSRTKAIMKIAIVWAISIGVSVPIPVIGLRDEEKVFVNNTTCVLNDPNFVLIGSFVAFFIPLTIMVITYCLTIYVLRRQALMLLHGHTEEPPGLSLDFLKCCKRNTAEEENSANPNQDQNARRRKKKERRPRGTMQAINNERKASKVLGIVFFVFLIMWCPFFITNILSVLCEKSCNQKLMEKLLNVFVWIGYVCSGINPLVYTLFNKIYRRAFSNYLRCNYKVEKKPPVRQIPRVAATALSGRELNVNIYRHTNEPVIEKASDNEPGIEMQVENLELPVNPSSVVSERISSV
Kind of assay: Agonist activity at human 5HT2C receptor expressed in HEK293 cells incubated for 1 hr by Fluo-8 dye based calcium assay. The method in brief:
as §1

Calls of active or inactive are those of the source. The calls are words filed in the database; no cut-off is given here.

Sequence of Melatonin receptor type 1A (Homo sapiens) (P48039 whole entry): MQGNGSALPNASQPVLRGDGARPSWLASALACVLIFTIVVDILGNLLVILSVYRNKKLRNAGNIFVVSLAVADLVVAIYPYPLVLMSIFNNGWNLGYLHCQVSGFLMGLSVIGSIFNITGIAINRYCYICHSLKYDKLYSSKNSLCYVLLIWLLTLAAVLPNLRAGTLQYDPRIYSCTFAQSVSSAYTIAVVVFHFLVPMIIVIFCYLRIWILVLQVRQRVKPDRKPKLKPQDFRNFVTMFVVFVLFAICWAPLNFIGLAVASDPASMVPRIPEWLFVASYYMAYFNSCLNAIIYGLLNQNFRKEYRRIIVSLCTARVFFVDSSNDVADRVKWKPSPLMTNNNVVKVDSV

In the case of `C=CC(C)(C)c1[nH]c2ccccc2c1[C@@H]1[C@@H](c2c(C(C)(C)C=C)[nH]c3ccccc23)[C@@]2(NC(=O)[C@@H](C)NC2=O)[C@]12NC(=O)[C@@H](C)NC2=O`, the outcome in assay [1] and in assay [2] was Active. Moreover, the outcome in assay [3] and in assay [4] was inactive.

Turning to `C=CC(C)(C)c1[nH]c2ccccc2c1[C@H]1[C@H](c2c(C(C)(C)C=C)[nH]c3ccccc23)[C@]2(NC(=O)[C@@H](C)NC2=O)[C@@]12NC(=O)[C@@H](C)NC2=O`, the Activity in assay [1] is 11.3%; in assay [2], 52.4%. Further, the result in assay [3] and in assay [4] was inactive.

Regarding `C=CC(C)(C)c1[nH]c2ccccc2c1[C@H]1[C@H](c2c(C(C)(C)C=C)[nH]c3ccccc23)[C@]2(NC(=O)[C@H](C)NC2=O)[C@@]12NC(=O)[C@H](C)NC2=O`, the outcome in assay [1] and in assay [2] was Active. The result in assay [3] and in assay [4] was inactive.

As to `C=CC(C)(C)c1[nH]c2ccccc2c1[C@@H]1[C@@H](c2c(C(C)(C)C=C)[nH]c3ccccc23)[C@@]2(NC(=O)[C@H](C)NC2=O)[C@]12NC(=O)[C@H](C)NC2=O`, the result in assay [1] and in assay [2] was Active. Moreover, the outcome in assay [3] and in assay [4] was inactive.

(Values after ChEMBL document CHEMBL4043068, “(±)-Uncarilins A and B, Dimeric Isoechinulin-Type Alkaloids from Uncaria rhynchophylla” (J Nat Prod, 2017).)
